Assay [1] relates to Rattus norvegicus. The experiment in a line: Tested for in vivo inhibition of galactitol accumulation in the lens of galactose-fed rats at the dose of 24 (mg/kg/day); NS=Not significant. The following applies: Lens of camera-type eye. The format is functional, organism-based.
In assay [2] the target is Aldo-keto reductase family 1 member B1 (Bos taurus) (UniProt P16116). The experiment in a line: Inhibition of aldose reductase activity in partially purified bovine lens preparation at 4*10 e-8 M.
For assay [3], the system named is Rattus norvegicus. The assay can be described thus: Tested for in vivo inhibition of galactitol accumulation in the sciatic nerve of galactose-fed rats at the dose of 24 (mg/kg/day); NS=Not significant. The format is functional, organism-based. In outline:
(§1)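 Rats were given a 20% galactose diet for 4 days, with the test compound administered in the diet. Sciatic nerve galactitol accumulation was measured, and activity is given as % inhibition at the stated daily dose (mg/kg/day). Values are mean ± SEM, n = 6 animals; p < 0.01 unless indicated. NS means no significant inhibition of polyol accumulation.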

Assay [4] has as its target Aldo-keto reductase family 1 member B1 (Bos taurus) (UniProt P16116). The assay can be described thus: Inhibition of aldose reductase activity in partially purified bovine lens preparation at 10e-5 M. In outline: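 Partially purified bovine lens aldose reductase. Reduction of DL-glyceraldehyde substrate followed spectrophotometrically. Activity expressed as average inhibition at the tested concentrations, 1×10^-5, 1×10^-6, 1×10^-7 and 4×10^-6 M as printed; IC50 in M where given.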

Assay [5] relates to Rattus norvegicus. The experiment in a line: Tested for in vivo inhibition of galactitol accumulation in the sciatic nerve of galactose-fed rats at the dose of 1.0 (mg/kg/day); NS=Not significant.
Assay [6] relates to Rattus norvegicus. The experiment in a line: Tested for in vivo inhibition of galactitol accumulation in the sciatic nerve of galactose-fed rats at the dose of 46.1 (mg/kg/day); NS=Not significant. Type of assay: functional, organism-based. A digest of the protocol: as §1
Assay [7] deals with Rattus norvegicus. The assay can be described thus: Tested for in vivo inhibition of galactitol accumulation in the lens of galactose-fed rats at the dose of 46.1 (mg/kg/day); NS=Not significant. Type of assay: functional, organism-based. The following applies: Lens of camera-type eye.
Assay [8] deals with Rattus norvegicus. The experiment in a line: Tested for in vivo inhibition of galactitol accumulation in the sciatic nerve of galactose-fed rats.4.9 (mg/kg/day); NS=Not significant. Type of assay: functional, organism-based. In outline:
(§2)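 Rats fed a 20% galactose diet for 4 days, with test compound given in the diet at the stated daily dose (mg/kg/day). Read-out is inhibition of galactitol (polyol) accumulation in sciatic nerve. Values are % inhibition, mean ± SEM of six animals; p < 0.01 unless marked (some p < 0.05). NS = no significant inhibition of polyol accumulation. Tolrestat was the reference standard.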

Assay [9] concerns Rattus norvegicus. The experiment in a line: Tested for in vivo inhibition of galactitol accumulation in the lens of galactose-fed rats at the dose of 4.9 (mg/kg/day); NS=Not significant. Type of assay: functional, organism-based. The following applies: Lens of camera-type eye.
In assay [10] the target is Aldo-keto reductase family 1 member B1 (Bos taurus) (UniProt P16116). The experiment in a line: Compound was tested in vitro for inhibition of aldose reductase activity in partially purified bovine lens preparation at 10 e-8 M.
Assay [11] relates to Rattus norvegicus. The experiment in a line: Tested for in vivo inhibition of galactitol accumulation in the sciatic nerve of galactose-fed rats at the dose of 5.3 (mg/kg/day); NS=Not significant. Type of assay: functional, organism-based. A digest of the protocol: as §2
Assay [12] has as its system Rattus norvegicus. The experiment in a line: Tested for in vivo inhibition of galactitol accumulation in the lens of galactose-fed rats at the dose of 5.3 (mg/kg/day); NS=Not significant. Type of assay: functional, organism-based. The following applies: Lens of camera-type eye.
The test system of assay [13] is Rattus norvegicus. The experiment in a line: Tested for in vivo inhibition of galactitol accumulation in the sciatic nerve of galactose-fed rats at the dose of 26.2 (mg/kg/day); NS=Not significant. The format is functional, organism-based. A digest of the protocol:
as §1

Assay [14] relates to Rattus norvegicus. The assay can be described thus: Tested for in vivo inhibition of galactitol accumulation in the lens of galactose-fed rats at the dose of 22 (mg/kg/day); NS=Not significant. Type of assay: functional, organism-based. The following applies: Lens of camera-type eye.
Assay [15] concerns Rattus norvegicus. The assay can be described thus: Tested for in vivo inhibition of galactitol accumulation in the sciatic nerve of galactose-fed rats at the dose of 22 (mg/kg/day); NS=Not significant. The format is functional, organism-based. A digest of the protocol:
as §1

Assay [16] relates to Rattus norvegicus. The assay can be described thus: Tested for in vivo inhibition of galactitol accumulation in the sciatic nerve of galactose-fed rats at the dose of 97.1 (mg/kg/day); NS=Not significant. The format is functional, organism-based. A digest of the protocol: as §2
Assay [17] relates to Rattus norvegicus. The assay can be described thus: Tested for in vivo inhibition of galactitol accumulation in the lens of galactose-fed rats at the dose of 97.1 (mg/kg/day); NS=Not significant. Type of assay: functional, organism-based. The following applies: Lens of camera-type eye. A digest of the protocol: (§3)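 Galactosemic rats were fed 20% galactose for 4 days, with the compound mixed into the diet. […] galactitol accumulation was measured, and activity is given as % inhibition at the stated daily dose (mg/kg/day). Values are mean ± SEM of six animals; p < 0.01 unless indicated. NS means no significant inhibition of polyol accumulation.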

Assay [18] relates to Rattus norvegicus. The assay can be described thus: Tested for in vivo inhibition of galactitol accumulation in the lens of galactose-fed rats at the dose of 48 (mg/kg/day); NS=Not significant. The format is functional, organism-based. The following applies: Lens of camera-type eye.
The test system of assay [19] is Rattus norvegicus. The assay can be described thus: Tested for in vivo inhibition of galactitol accumulation in the sciatic nerve of galactose-fed rats at the dose of 48 (mg/kg/day). The format is functional. In outline: as §2
In assay [20] the test system is Rattus norvegicus. The experiment in a line: Tested for in vivo inhibition of galactitol accumulation in the sciatic nerve of galactose-fed rats at the dose of 91.6 (mg/kg/day); NS=Not significant. Type of assay: functional, organism-based. In outline: as §2
The test system of assay [21] is Rattus norvegicus. The assay can be described thus: Tested for in vivo inhibition of galactitol accumulation in the lens of galactose-fed rats at the dose of 91.6 (mg/kg/day); NS=Not significant. Type of assay: functional, organism-based. The following applies: Lens of camera-type eye. In outline:
as §3

For assay [22], the system named is Rattus norvegicus. The assay can be described thus: Tested for in vivo inhibition of galactitol accumulation in the lens of galactose-fed rats at the dose of 54.8 (mg/kg/day); NS=Not significant. Type of assay: functional, organism-based. The following applies: Lens of camera-type eye.
The subject of assay [23] is Rattus norvegicus. The experiment in a line: Tested for in vivo inhibition of galactitol accumulation in the sciatic nerve of galactose-fed rats at the dose of 54.8 (mg/kg/day). The format is functional. In outline: as §2
Assay [24] deals with Rattus norvegicus. The experiment in a line: Tested for in vivo inhibition of galactitol accumulation in the sciatic nerve of galactose-fed rats at the dose of 10.0 (mg/kg/day); NS=Not significant. Type of assay: functional, organism-based. In outline:
as §1

Broadly, the inhibition is the drop in the measured response relative to a control, in per cent. One may read the Inhibition as the relative decrease from the control value, in per cent. A lower Inhibition goes with a response near the control.

The structures appear in SMILES notation. Activity calls are given as the source filed them. The calls are words filed in the database; no cut-off is given here.

Turning to `O=C(O)CC1C(=O)N(Cc2nc3cc(C(F)(F)F)ccc3s2)C(=O)c2ccc(F)cc21` (configuration not stated), the inhibition result with Rattus norvegicus [1] and with Rattus norvegicus [3] was “inactive” throughout. In [2], this molecule returned an inhibition of 62%.
Turning to `CCCN1C(=O)CC2(C1=O)C(=O)N(Cc1ccc(Br)cc1F)C(=O)c1ccc(F)cc12` (configuration not stated), the inhibition result (in assay [4]; in the assay on Rattus norvegicus [5]) was “inactive” in each case.
With `COc1ccc2c(c1)C(=O)N(Cc1ccc(Br)cc1F)C(=O)C2CC(=O)O` (configuration not stated), the inhibition entry in the assay on Rattus norvegicus [6] and with Rattus norvegicus [7] was “inactive” each time. In [2], the inhibition was determined as 61%.
On to `CN1C(=O)c2ccc(Cl)cc2C(CC(=O)O)C1=O` (configuration not stated), for which the inhibition entry in the assay with Rattus norvegicus [8] and in the assay with Rattus norvegicus [9] was “inactive” each time. In addition, the inhibition in [10] was found to be 35%.
Take `CN1C(=O)c2ccc(Cl)cc2C(CC(N)=O)C1=O` (configuration not stated): the inhibition result (with Rattus norvegicus [11]; in assay [4]; in the assay with Rattus norvegicus [12]) was “inactive” throughout.
For `O=C(O)CN1C(=O)CC2(C1=O)C(=O)N(Cc1ccc(Br)cc1F)C(=O)c1ccc(F)cc12` (configuration not stated), the inhibition result in the assay on Rattus norvegicus [13] was “inactive”. Further, in assay [4], the inhibition was found to be 60%.
On to `COc1c(CC(=O)O)c2ccccc2c(=O)n1Cc1ccc(Br)cc1F`, for which the inhibition entry in the assay on Rattus norvegicus [14] and in the assay on Rattus norvegicus [15] was “inactive” in each case.
As for `CCCCN1C(=O)c2ccccc2C(CC(=O)NC(=O)OC)C1=O` (configuration not stated), the inhibition result (with Rattus norvegicus [16]; in assay [4]; with Rattus norvegicus [17]) was “inactive” each time.
`COC(=O)NC(=O)CC1C(=O)N(Cc2ccc(Br)cc2F)C(=O)c2ccccc21` (configuration not stated): the inhibition entry in the assay on Rattus norvegicus [18] was “inactive”. In addition, the inhibition in assay [4] worked out at 84%. This molecule also registered an Inhibition with Rattus norvegicus [19] of 96%.
Turning to `CCCN1C(=O)c2ccccc2C(CC(=O)NC(=O)OC)C1=O` (configuration not stated), the inhibition result (in the assay on Rattus norvegicus [20]; in assay [4]; in the assay on Rattus norvegicus [21]) was “inactive” throughout.
As for `COC(=O)N(C(=O)OC)N1C(=O)CC2(C(=O)N(Cc3ccc(Br)cc3F)C(=O)c3ccccc32)C1=O` (configuration not stated), the inhibition entry (in [4]; in the assay with Rattus norvegicus [22]) was “inactive” throughout. In the assay with Rattus norvegicus [23], this molecule yielded an Inhibition of 50%.
Regarding `O=C1CC2(C(=O)N1CC(F)(F)F)C(=O)N(Cc1ccc(Br)cc1F)C(=O)c1ccccc12` (configuration not stated), the inhibition entry (in the assay on Rattus norvegicus [24]; in assay [4]) was “inactive” throughout.

The values above are taken from ChEMBL document CHEMBL1127562, “N-substituted spirosuccinimide, spiropyridazine, spiroazetidine, and acetic acid aldose reductase inhibitors derived from isoquinoline-1,3-diones. 2” (J Med Chem, 1994).
